Test results taken from ChEMBL document CHEMBL4513216, “Probing the Open Global Health Chemical Diversity Library for Multistage-Active Starting Points for Next-Generation Antimalarials” (ACS Infect Dis, 2020).

assay: Toxicity liver stage against HepG2, at 10uM; assay type: cell-based; parameters: test concentration 10 uM, cell line HepG2-A16-CD81EGFP; settings: human, HepG2-A16-CD81EGFP cells; read-out: INHIBITION
In short: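 Uninfected HepG2-A16-CD81EGFP cells, 3 × 10^3 per well, 1536-well, plated on prespotted compound at 10 μM final, parasite-free screening media added to match infected plates; puromycin 10 μM positive, DMSO 0.5% negative; run in parallel with 48 h PbLuc assay at 37 °C, 5% CO2; viability by CellTiter-Glo luminescence, normalized to controls.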

Compound | cytotoxicity at 10 µM [%]
CS(=O)(=O)c1ccc(-c2c[nH]c([C@@H]3COCCN3)n2)cc1 | 5.29
COCC(=O)Nc1ccc(-c2noc([C@@H]3CCCN3C)n2)cn1 | 6.65
O=C(Nc1ccc2c(c1)OCCO2)N1CCCC1c1ccco1 (stereo unspecified) | 8.2
CCOc1nc2cnccc2n(CC(=O)Nc2ccccc2OC)c1=O | -15
OC[C@@H]1[C@H]2CN(c3ccccn3)CCN2C[C@H]1c1ccccc1 | -8.43
Cc1cc(NC(=O)C(C)Cn2cncn2)no1 (stereo unspecified) | -5.18
O=C(NCc1nc2ccccc2[nH]1)c1cc2n(n1)CCCO2 | -5.43
O=C(c1ccccn1)N1CCC(Oc2ncccc2Cl)CC1 | 3.07
c1ccc(N2CCc3ncnc(C4CC4)c3CC2)nc1 | -157
CCS(=O)(=O)N1C[C@H]2CN(Cc3cccc(C)c3)C(=O)[C@H]2C1 | 2.9
COCC1Cn2nnc(-c3cnn(C)c3)c2CN1Cc1ccc(C)o1 (stereo unspecified) | 4.82
COCCN1Cc2ccccc2C2(CCN(C(=O)c3ccno3)CC2)C1 | 5.58
CCOCC(=O)N1CCCn2c(CN3CCCCC3)nnc2C1 | -110
O=S(=O)(C1CC1)N1CCC2(CC1)CC(Oc1ccccn1)CO2 (stereo unspecified) | -139
CCOC(=O)Cc1cs/c(=N/C(=O)COc2cnc(C)cc2O)[nH]1 | 4.62
O=c1ccc(-c2cccs2)nn1CN1CCOCC1 | 5.68
CC(=O)N1CCN(C(=O)c2[nH]nnc2Nc2ccccc2F)CC1 | 2.1
CC1(c2nccs2)CCN(C(=O)CC2CCOCC2)CC1 | -0.29
Cc1csc2c(C3CCCN(C(=O)CCCn4cncn4)C3)nc(C)n12 (stereo unspecified) | 7.69
O=C(O)c1ccccc1-n1cnc(CN2CCc3ccccc32)c1 | 11.7
CSc1ncc(C(=O)N(C)C(C)Cc2ccccn2)cn1 (stereo unspecified) | 15.9
CNC(=O)c1cccc(CC2COCCN(Cc3ccc(C)o3)C2)n1 (stereo unspecified) | 0.166
O=C(c1cccnc1)N1CCCC1c1cc[nH]n1 (stereo unspecified) | -26.5

Compound | cytotoxicity at 10 µM [%]
O=C(CCn1c(C(F)F)cc2cccnc21)NC1CCCC1 | -40.5
Cn1nccc1C(=O)N1Cc2cc(Cl)ccc2OC2(CCOCC2)C1 | 19.7
O=C(Cc1ccsc1)N1CCC(c2noc(-c3ccncc3)n2)CC1 | -22.1
NC(=O)CN1CCCC(CCCc2ccccn2)(C(N)=O)C1 (stereo unspecified) | -23.5
O=C(Cc1ccsc1)N1CCC(c2n[nH]c3nccnc23)CC1 | -10.6
O=C(C1CCCC1)N1CCn2c(nnc2C2CCCNC2)C1 (stereo unspecified) | 1.19
CC(NCCCN1CCCC1=O)c1cc(Br)ccc1O (stereo unspecified) | -1.41
CCc1noc(C(C)N2CCc3c(ncn3C3CC3)C2)n1 (stereo unspecified) | 4.36
COc1ccc(C(NC(=O)c2cccc[n+]2[O-])C2CC2)cc1 (stereo unspecified) | 7.12
Cc1ccc(CN(C)C(=O)CNC(=O)N2CCc3ccccc3C2)o1 | 5.95
O=C(NCC1CCS(=O)(=O)C1)N(Cc1ccncc1)C1CC1 (stereo unspecified) | -138
CSCc1ccc(CNCCCN2CCOCC2)o1 | 5.81
COc1c(Cl)cccc1NCc1csc(C)n1 | -10.1
CC(C)c1noc(CCC(=O)N2CCCC(n3ccnc3)C2)n1 (stereo unspecified) | 5.58
Cc1nc2c(c(C)c1CC(=O)Nc1ccnn1C(C)C)c(=O)[nH]n2C | 13
CN(Cc1ccco1)Cc1ccccc1CNC(=O)c1c[nH]nn1 | -2.89
CC(OCC(F)(F)F)C(=O)N1CCCC1 (stereo unspecified) | -14
CCC(CO)NC(=O)NCc1cc(C#N)ccc1F (stereo unspecified) | -1.22
N#Cc1cccc(CN2C(=O)c3ccccc3CS2(=O)=O)c1 | -2.14
CN(C)CCn1ccc2ccc(NC(=O)c3ccncc3F)cc21 | -1.53
CCc1nnc2ccc(NCC3(O)CCOCC3)nn12 | -0.439
Cc1cccc2nc(CSCc3nnnn3C(C)C)cn12 | 1.24
CCc1nc(CC(=O)NC(C#N)CC(C)C)cs1 (stereo unspecified) | 9.17

Compound | cytotoxicity at 10 µM [%]
OCc1ccncc1NCc1cnc(-c2ccccn2)s1 | -17.4
CC(Cn1cccn1)NC(=O)N(C)Cc1ccsc1 (stereo unspecified) | -3.81
CNC(=O)NC(=O)CN(Cc1ccc(C#N)cc1)Cc1cccc(F)c1 | 5.51
Cc1ccc(OCC(O)Cn2ncc3cnn(C)c(=O)c32)cc1 (stereo unspecified) | -3.49
Cc1csc(CN(C)C(=O)Nc2cc(F)cc(N3CCCC3)c2)n1 | 8.16
Cc1cccc(C(C)CNS(=O)(=O)CCCC#N)c1 (stereo unspecified) | -2.17
CC(=O)N1CCN(C2CCCCc3ccccc32)CC1 (stereo unspecified) | -46.3
Cc1ccnc(NC(=O)CSCc2cccnc2)c1 | -42.2
O=C1CC(NS(=O)(=O)N2CCOCC2)CN1Cc1ccccc1 (stereo unspecified) | 4.19
CSC(C)(C)CNC(=O)NCC[S+]([O-])c1ccccc1 (stereo unspecified) | 15.5
Cc1nc(C(=O)N2CCN(C(C)c3ccccc3F)CC2)cs1 (stereo unspecified) | -0.462
COc1cccc(CC(=O)N2CC[C@@H]3CN(C)S(=O)(=O)[C@@H]3CC2)c1 | -2.36
CC(=O)N1CC[C@H]2OCC[C@@H](C(=O)Nc3cccnc3C)[C@@H]2C1 | 11.3
Cc1cccc(NC(=O)N2CCC3(CCC(C(=O)N(C)C)O3)CC2)c1 (stereo unspecified) | -107
COC[C@@H]1CC[C@H]2[C@H](CCN2S(=O)(=O)c2ccc(C)cc2)O1 | -1.05
CSc1ncc(CN(C)C(C)c2cccnc2)cn1 (stereo unspecified) | 2.1
COc1cccc(CC(=O)N2CCCN(c3ccnc(C)c3)CC2)c1 | -7.06
Nc1ncc(C(=O)N2CCC(O)(CO)CC2)c(-c2ccccc2)n1 | -144
CN1CCN(C(=O)N2CCC3(CCCN(C4CCOCC4)C3=O)C2)CC1 (stereo unspecified) | -129
CN1CCN(CC(C)(C)C)CC1CCO (stereo unspecified) | 1.88
Cc1nc(N(C)C)nc(N(C)Cc2cnccn2)c1C | 3.4
CCC(CO)N(Cc1ccco1)C(=O)c1ccccc1SC (stereo unspecified) | 6.41
Cc1nccn1CCN(C)c1nc(-c2cccnc2)nc2c1CCNC2 | -21.2

Compound | cytotoxicity at 10 µM [%]
NC(=O)CCC(=O)N1CCc2[nH]nc(-c3ccc4c(c3)OCO4)c2C1 | -142
Cc1ccncc1C(=O)N1CC[C@@]2(O)CCN(C3CCCCC3)C[C@H]2C1 | -125
CCCSCC(=O)N1CCN(c2ccc(C)cc2)CC1C (stereo unspecified) | -165
CCC1(O)CCCN(c2nc(-c3ccccn3)nc3c2c(C)nn3C)C1 (stereo unspecified) | 3.11
CCc1ccccc1CN1CCC(N2CCCC2=O)CC1 | -2.53
CN1CCN(c2cccc(NC(=O)NCc3csc(N(C)C)n3)c2)C1=O | 0.91
CN(Cc1ccc2c(c1)OCO2)C(=O)c1ccc(C2CCCO2)s1 (stereo unspecified) | 5.6
CN1CCN(CCCOc2ccccc2CN2C[C@H]3CC[C@H]2C3)CC1 | -7.88
O=C1CC2(CCN(C(=O)c3csc(-c4ccccc4)n3)C2)C(=O)N1 (stereo unspecified) | -1.25
Cc1cc2occ(CC(=O)N3CCC4(CCCN(C)C4=O)C3)c2cc1Cl (stereo unspecified) | -4.03
O=C(c1cscn1)N1CCC(Cn2cc(-c3ccsc3)nn2)CC1 | 0.259
CN(C(=O)c1ccc2c(c1)nc(N1CC[C@H](O)C1)n2C)C1CCSCC1 | -13
CC(C)=CCN1CCN(Cc2ncc[nH]2)[C@H]2CS(=O)(=O)C[C@H]21 | 5.44
CC(C)N(C)CC(=O)N1CCCC(c2ccc(C(=O)O)cc2)C1 (stereo unspecified) | -6.09
CSc1cccc(CN(C)C(=O)C2CC(=O)N(CCN(C)C)C2)c1 (stereo unspecified) | -16.5
COc1ccc(S(=O)(=O)NC(=O)COC2CCCC2)cc1 | -2.55
Cc1nc(C)n(CC2CCCN(Cc3ncc(C(C)(C)C)o3)C2)n1 (stereo unspecified) | -5.95
CC(C)c1nccc(N2CCN(CC(=O)N3CCOCC3)CC2)n1 | -8.68
CCN(CC1CCOC1)C(=O)c1ccccc1S(=O)(=O)CC (stereo unspecified) | -2.15
Cc1ccc(F)cc1NS(=O)(=O)c1cc2c(c(C(=O)O)c1)OCCO2 | -3.88
Cc1cc(NC(=O)CN2CCN(c3nc(C)cs3)C(C)C2)on1 (stereo unspecified) | -1.81
N#Cc1cccnc1N1CCC(C2CCCCCN2C(=O)C2CC2)CC1 (stereo unspecified) | 1.95
CCOc1ncccc1NC(=O)NCC(C)O (stereo unspecified) | -5.68

Compound | cytotoxicity at 10 µM [%]
CC(C)c1cnc(CN(C)C2CCN(CCc3cnn(C)c3)C2)o1 (stereo unspecified) | -7.12
CC(O)CN1CCN(C(=O)c2sccc2C2CC2)CC1 (stereo unspecified) | 1.83
CCc1n[nH]c(C2CN(C(=O)c3cncnc3CC)CCO2)n1 (stereo unspecified) | -5.65
O=C(CCc1nccs1)N1CCCC(n2ccnc2)C1 (stereo unspecified) | -16
COCCc1noc(CN2CCCC(Cn3cncn3)C2)n1 (stereo unspecified) | -2.55
O=C(c1cccc2c1OCCO2)N1CCCC(n2cccn2)C1 (stereo unspecified) | -3.73
Cc1ncsc1C(=O)N1CCCC1c1c(C)nn(C)c1Cl (stereo unspecified) | -1.9
N#Cc1cc(NS(=O)(=O)c2cc(C(=O)O)cc(Cl)c2Cl)ccc1F | -1.37
O=C(C1CC1)N1CC2(CCNCC2)C1 | -0.832
O=C(c1cc(C2CCCCN2CCO)n[nH]1)N1CCOCC1 (stereo unspecified) | -24.5
CCN1CCN(C)C(=O)C12CCN(Cc1csc(C)n1)CC2 | 1.53
Cc1nc(CN2CCC3(CCCN(Cc4cnn(C)c4)C3)C2=O)cs1 (stereo unspecified) | -5.74
COCC1c2c(cnn2CC2CC2)CCN1Cc1cccs1 (stereo unspecified) | -6.61
c1cnc(NCc2noc3c2CN(CCN2CCCC2)CC3)nc1 | -7.36
O=C(c1ncccn1)N1CC[C@H]2OCC[C@@]2(COc2ccccn2)C1 | -146
CN1CCN(C(=O)[C@H]2C[C@@H]3CN(c4ncc(F)cn4)C[C@@H]3N2C)CC1 | -136
CN1CCN(Cc2cnc3n2CCN(Cc2cccnc2)CC3)CC1 | 6.26
CC(C)Nc1ncnc2c1CCN(C(=O)NCc1cccnc1)CC2 | -150
COC(=O)Cn1c(=O)[nH]c2cn(-c3ccc(C)cc3)c(=O)n21 | 0.413
